# Bioassay records as filed in PubChem.
# Rin1 Abl inh = human Rin1-Abl interaction inhibition; TR-FRET Rin1/Abl binding, biochemical; inhibition, % at 7.35 µM; 360,000 compounds, 0.4% hits; AID 588664; in the data active means inhibition above about 5%, passing the limit was not always enough
# Target sequence (P00519 whole entry, looked up): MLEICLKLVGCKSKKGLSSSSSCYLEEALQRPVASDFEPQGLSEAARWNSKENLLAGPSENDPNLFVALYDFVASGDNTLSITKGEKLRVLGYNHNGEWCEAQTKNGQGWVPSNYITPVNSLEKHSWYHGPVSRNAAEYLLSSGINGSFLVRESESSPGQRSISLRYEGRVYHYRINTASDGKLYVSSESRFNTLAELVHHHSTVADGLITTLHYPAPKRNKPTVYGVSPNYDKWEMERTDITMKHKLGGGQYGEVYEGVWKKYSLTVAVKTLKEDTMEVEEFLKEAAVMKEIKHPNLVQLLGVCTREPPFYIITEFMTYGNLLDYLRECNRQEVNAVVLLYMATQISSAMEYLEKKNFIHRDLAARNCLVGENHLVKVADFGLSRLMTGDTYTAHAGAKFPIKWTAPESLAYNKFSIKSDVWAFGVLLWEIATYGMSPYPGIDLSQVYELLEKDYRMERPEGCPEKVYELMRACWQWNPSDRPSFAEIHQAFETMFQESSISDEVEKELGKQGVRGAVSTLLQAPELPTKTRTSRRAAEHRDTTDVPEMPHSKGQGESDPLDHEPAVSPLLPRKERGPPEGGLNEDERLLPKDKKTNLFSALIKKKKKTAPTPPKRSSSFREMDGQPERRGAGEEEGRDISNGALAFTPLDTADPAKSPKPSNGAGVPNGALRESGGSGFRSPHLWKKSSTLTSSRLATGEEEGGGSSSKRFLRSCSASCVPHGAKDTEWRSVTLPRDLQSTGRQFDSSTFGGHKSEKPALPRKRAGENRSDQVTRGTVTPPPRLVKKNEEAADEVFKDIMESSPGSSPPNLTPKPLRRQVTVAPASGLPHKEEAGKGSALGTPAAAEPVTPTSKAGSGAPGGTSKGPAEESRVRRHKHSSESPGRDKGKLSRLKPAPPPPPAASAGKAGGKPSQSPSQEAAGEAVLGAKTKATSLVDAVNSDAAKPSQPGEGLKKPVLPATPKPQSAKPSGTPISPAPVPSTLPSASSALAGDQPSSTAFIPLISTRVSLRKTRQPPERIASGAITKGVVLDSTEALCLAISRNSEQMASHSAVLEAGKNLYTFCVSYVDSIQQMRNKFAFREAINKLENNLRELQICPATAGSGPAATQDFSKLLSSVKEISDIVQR
# Target sequence (Q13671 whole entry, looked up): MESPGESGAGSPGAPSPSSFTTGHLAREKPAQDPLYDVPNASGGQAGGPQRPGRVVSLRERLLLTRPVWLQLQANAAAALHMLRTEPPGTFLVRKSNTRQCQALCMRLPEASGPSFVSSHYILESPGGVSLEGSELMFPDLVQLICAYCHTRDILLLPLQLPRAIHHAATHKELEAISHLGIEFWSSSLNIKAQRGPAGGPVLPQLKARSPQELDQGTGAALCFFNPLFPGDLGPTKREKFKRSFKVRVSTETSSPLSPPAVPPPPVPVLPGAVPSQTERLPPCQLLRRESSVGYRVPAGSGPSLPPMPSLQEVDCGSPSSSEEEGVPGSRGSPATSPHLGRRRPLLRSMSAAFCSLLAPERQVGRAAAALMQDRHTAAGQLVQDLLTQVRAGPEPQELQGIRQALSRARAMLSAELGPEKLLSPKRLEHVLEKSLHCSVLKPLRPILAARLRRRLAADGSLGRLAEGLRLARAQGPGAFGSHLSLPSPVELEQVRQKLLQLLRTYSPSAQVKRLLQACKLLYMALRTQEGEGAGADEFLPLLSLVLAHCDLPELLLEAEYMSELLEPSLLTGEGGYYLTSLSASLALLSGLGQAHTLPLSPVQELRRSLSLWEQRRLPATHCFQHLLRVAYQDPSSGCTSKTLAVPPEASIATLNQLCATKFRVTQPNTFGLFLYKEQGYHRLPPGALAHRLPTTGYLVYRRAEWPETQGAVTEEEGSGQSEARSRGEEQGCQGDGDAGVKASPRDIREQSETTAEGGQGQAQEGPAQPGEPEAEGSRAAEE
# ERAP1 HTS inh = ERAP1 (human) enzyme inhibition; recombinant ERAP1, Leu-AMC fluorescence, 60 min; inhibition, % at 10.7 µM; Q9NZ08; 340,000 compounds, 0.15% hits;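 active means mean replicate inhibition of at least 30%, or all replicates individually reaching that 30% level; inactive means mean below 30% and not every replicate reaching it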;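 further: 0% = neutral control wells and 100% = L-leucinethiol positive control wells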
# ERp5 inh = inhibitors of human ERp5 | ERp5 insulin aggregation, absorbance 650 nm, 90 min | inhibition, % at 9.99 µM | 350,000 compounds, 0.05% hits | AID 651711;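 active means mean replicate inhibition above about 25%, with every replicate also reaching it, limit read from the data, passing the limit was not always enough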
# CAL PDZ FP-1 = CAL PDZ (human) peptide binding inhibition. 300,000 compounds, 0.92% hits. purified CAL PDZ, TMR-peptide fluorescence polarization, 1 h. inhibition, % at 24.9 µM. Q9HD26;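 active means mean inhibition of at least 30% with at least half of replicates also reaching 30%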;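 further: 0% = DMSO neutral control and 100% = excess unlabeled competitor peptide PRC23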
# CAL PDZ FP-2 = blocks peptide binding to human CAL PDZ domain. purified CAL PDZ, TMR-peptide fluorescence polarization, 1 h. inhibition, % at 20 µM. 330,000 compounds, 0.02% hits. AID 504414;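 active means highest replicate inhibition of at least 40%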;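 further: plate controls were DMSO neutral control wells for no effect and unlabeled competitor peptide control wells for full effect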
#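 Material: tagged CAL PDZ domain; buffer or medium: 25 mM sodium phosphate pH 7.4, 150 mM NaCl, TCEP, IgG, Thesit; compound dosing: single point, 20 µM; schedule: 1 h incubation at room temperature before polarization reading; measured by: FP readout, S and P plane fluorescence; read-out basis: percent inhibition from loss of millipolarization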
# PDI turbidity = inhibitors of human protein disulfide isomerase | 350,000 compounds, 0.052% hits | inhibition, % at 10 µM | PDI insulin aggregation turbidity, A650, 90 min;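 active means mean inhibition across replicates of 30% or more, whatever share of single replicates reach that level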
# Rin1 Abl conf = confirmation of inhibitors of human Rin1-Abl interaction; shares compounds with Rin1 Abl inh; TR-FRET Rin1-Abl binding, purified proteins; inhibition, % at 7.35 µM; 1,300 compounds, 49% hits; AID 602124
# GFP quencher = counter-screen for Rin1-Abl inhibitors: GFP fluorescence quenchers. shares compounds with Rin1 Abl inh. inhibitors/quenchers counterscreen. inhibition, % at 6.75 µM. 1,300 compounds, 8.5% hits;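 further: ABL1-eGFP fusion protein alone without its partner RIN1-SBP; 0% = protein with vehicle and 100% = wells lacking protein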
# GFP quench DR = counter-screen for Rin1-Abl inhibitors: GFP quenchers, dose response | IC50, µM | 230 tested, under 10 active | shares compounds with Rin1 Abl inh | GFP fluorescence interference/quenching counterscreen; call rule not given here;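 further: ABL1-eGFP fusion protein alone without its RIN1 binding partner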
# * = called active by the depositor; . = not tested or not shown. An excerpt weighted towards active compounds, which were near 1.1% of everything screened. Unless noted, no stated cut-off is given here; in the data, active means inhibition above about 6.5%; inactive means the rest.
SMILES,Rin1 Abl inh,ERAP1 HTS inh,ERp5 inh,CAL PDZ FP-1,CAL PDZ FP-2,PDI turbidity,Rin1 Abl conf,GFP quencher,others
Cc1ccc(C(C[N+](=O)[O-])c2c(C)[nH]n(-c3ccccc3)c2=O)cc1 (centres undefined),6.0*,-1,0,.,-1,-2,2,-1,
Cc1ccc(S(=O)(=O)Nc2ccc3c(c2)C(=O)N([C@@H](C)CO)C[C@H](C)[C@@H](CN(C)C(=O)NC(C)C)OCCCC[C@@H](C)O3)cc1,.,-2,-1,.,.,.,.,.,
C[C@@H]1CCCCO[C@H](CN(C)S(=O)(=O)c2ccccc2)[C@@H](C)CN([C@@H](C)CO)C(=O)c2cc(NS(=O)(=O)c3cn(C)cn3)ccc2O1,.,1,-1,.,.,.,.,.,
Cc1ccccc1N(CC(=O)NCCc1ccccc1)C(=O)CCC(=O)Nc1ccccn1,3,-2,1,-1,-3,9,.,.,
C#CCOCCOCCOCCNc1nc(N2CCOCC2)nc(N2CCN(C(=O)CCCCCCCCCCNC(=O)[C@H](CO)n3cc(CCCCCN)nn3)CC2)n1,9.9*,-8,-2,2,0,0,9.8*,-1,
CC1=NN(c2ccc(Cl)cc2)C(=O)C1,14*,-1,-3,-1,0,5,0,1,
CC(=O)N1CC[C@@H]2[C@H]1c1cc(-c3ccc(C#N)cc3)ccc1N(C)[C@@H]2CO,.,-2,2,.,.,.,.,.,
CCOC(=O)c1ccc(NC(=O)CN(C)S(=O)(=O)c2ccc(OC)cc2)cc1,8.0*,-1,6,-2,0,1,-2,-1,
O=C(NCc1ccncc1)C1Cc2c(-c3ccc4c(c3)OCO4)ccnc2O1 (centres undefined),-1,-2,-11,.,.,0,.,.,
COc1cccc(S(=O)(=O)N[C@H]2CC[C@H](CC(=O)NCc3ccccc3)O[C@H]2CO)c1,.,0,-1,.,.,.,.,.,
N#C/C(=C\c1cc(O)c(O)c(O)c1)C(N)=O,49*,10,0,-27,-1,-1,49*,20*,
O=C(CC1(O)CCCCC1)OC1CCCC1,-2,.,.,.,-1,7,.,.,
O=Cc1cn[nH]c1-c1cccc([N+](=O)[O-])c1,6,-1,4,-1,-1,7,.,.,
COc1ccc(/C=N/NC(=O)COc2ccc(Cl)cc2Cl)cc1Cn1nc(C)cc1C,9.4*,1,0,14,-3,2,1,1,
COC(=O)c1cn(-c2ccc(Cl)cc2)c(=O)c2ccccc12,2,.,.,-4,0,2,.,.,
O=C(Cc1ccc(NC(=O)C2CCN(C(=O)C3CCCC3)CC2)cc1)Nc1cccc(C(=O)N2CCCCC2)c1,17*,8,5,-1,2,-5,17*,0,GFP quench DR=>68
COc1ccc(CNC(=O)CCSCc2cccc(Cl)c2)c(OC)c1,5.2*,5,-8,-1,-1,0,-1,2,
CO[C@@H](CN(C)Cc1ccc2c(c1)OCO2)[C@@H](C)CN(C(=O)c1ccccc1)[C@@H](C)CO,.,-4,-2,.,.,.,.,.,
COC(=O)c1sccc1NC(=O)COc1ccccc1Cl,7.4*,.,.,-1,-2,2,-2,1,
N#C/C(=C\c1ccc(O)c(O)c1)C(=O)Nc1cccc2ncccc12,8.7*,-18,-2,-1,-1,-3,13*,14*,
O=C(c1cnn(-c2ccccc2)c1)c1ccccc1O,-3,.,.,-3,0,1,.,.,
Nc1nnc(CCCCc2cccs2)o1,7.6*,.,.,-3,1,-6,2,0,
O=c1cc2c(=O)oc3cc(O)c(O)oc3c2c(O)c1O,56*,14,3,-3,.,4,51*,34*,
Cc1cc(C)n(S(=O)(=O)c2ccc(Cl)cc2)n1,0,-1,8,-3,-1,-7,.,.,
Nc1c(N(Cc2ccccc2)C(=O)CCc2ccccc2)c(=O)[nH]c(=O)n1Cc1ccccc1,9.8*,1,-1,-3,0,5,-1,1,
SMILES,Rin1 Abl inh,ERAP1 HTS inh,ERp5 inh,CAL PDZ FP-1,CAL PDZ FP-2,PDI turbidity,Rin1 Abl conf,GFP quencher,others
Cc1ccc(N2CC(=O)Nc3c(sc4nc(C)cc(C)c34)C2=O)cc1,1,-3,4,.,0,-4,.,.,
CNC[C@@H]1OCCCC[C@@H](C)Oc2ccc(NC(=O)CCCN(C)C)cc2C(=O)N([C@@H](C)CO)C[C@H]1C,.,6,-2,.,.,.,.,.,
O=S(=O)(N[C@@H]1CC[C@H](CCn2cc(C3CC3)nn2)O[C@@H]1CO)c1ccc(F)cc1,.,0,2,.,.,.,.,.,
O=C(c1ccc(F)cc1)N1CC(=O)N2[C@@H](CO)[C@@H](c3ccc(-c4ccccc4)cc3)[C@@H]2C1,.,2,-2,.,.,.,.,.,
CCCNC(=O)N(C)C[C@@H]1Oc2cc(C#Cc3ccccn3)ccc2S(=O)(=O)N([C@@H](C)CO)C[C@H]1C,.,0,-4,.,.,.,.,.,
Cc1cccc(NC(=O)C(c2ccccc2Cl)N2CCOCC2)c1 (centres undefined),8.2*,-5,-5,0,0,3,-1,1,
Cc1nn(-c2ccccc2)c(C)c1C(=O)OCC(=O)Nc1ccccc1,2,-1,4,4,-1,3,.,.,
COc1ccc(-c2cnc3c(c2)C(=O)N([C@H](C)CO)C[C@@H](C)[C@H](CN(C)C(=O)CN(C)C)O3)cc1,.,-1,-6,.,.,.,.,.,
Cn1cnc2c1c(=O)n(Cc1ccc(F)cc1Cl)c(=O)n2C,7.6*,.,.,-3,0,13,5,1,
